Test results: ChEMBL document CHEMBL3792386, “Design, Synthesis, and Biological Evaluation of Novel Selenium (Se-NSAID) Molecules as Anticancer Agents” (J Med Chem, 2016)
Calls of active or inactive are those of the source. The rule behind the calls is not given here.

Key:
[1] = tested on: NCI-H460; assay: Antiproliferative activity against human NCI-H460 cells assessed as reduction in cell viability after 24 hrs by MTT assay; type: functional, cell-based; conditions: NCI-H460, 24 h
How it was run: (§1)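 3000 cells/well incubated in triplicate with serial concentrations of compound for 24, 48 or 72 h at 37 °C. MTT (5.0 mg/mL solution) added 3 h before the end. Formazan dissolved in DMSO, absorbance read at 570 and 630 nm. Viability normalised to vehicle control. IC50 from non-linear regression (variable slope), mean ± SD of triplicates.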

[2] = tested on: HepG2; assay: Antiproliferative activity against human HepG2 cells assessed as reduction in cell viability after 48 hrs by MTT assay; type: functional, cell-based; conditions: HepG2, 48 h; how it was run: as §1
[3] = Antiproliferative activity against human SKOV3 cells assessed as reduction in cell viability after 24 hrs by MTT assay; type: functional, cell-based; conditions: SK-OV-3, 24 h; how it was run: as §1
[4] = tested on: MEF; assay: Cytotoxicity against mouse MEF at 1 to 10 uM after 48 hrs by MTT assay; type: cell-based
How it was run: (§2)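 Cells (HCT116, nHDF in serum-free fibroblast medium with growth kit, or MEFs) exposed to increasing compound concentrations for 48 h at 37 °C. Viability read by MTT: 3000 cells/well, triplicate, MTT 3 h before end, formazan in DMSO, absorbance 570/630 nm. Mean ± SD.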

[5] = tested on: HCT-116; assay: Cytotoxicity against human HCT116 cells assessed as reduction in cell viability after 48 hrs MTT assay; type: functional, cell-based; how it was run: as §2
[6] = tested on: HCT-116; assay: Induction of cell cycle arrest in human HCT116 cells assessed as accumulation at G1 phase at 5 uM after 12 hrs by propidium iodide staining-based flow cytometry (reference value: 35%); type: functional
[7] = tested on: HCT-116; assay: Induction of cell cycle arrest in human HCT116 cells assessed as reduction of G2/M phase at 5 uM after 24 hrs by propidium iodide staining-based flow cytometry (reference value: 24%); type: functional; set-up: scale not given: the % may be the effect or the level left
[8] = tested on: HCT-116; assay: Induction of cell cycle arrest in human HCT116 cells assessed as accumulation at G1 phase at 5 uM after 24 hrs by propidium iodide staining-based flow cytometry (reference value: 28%); type: functional
[9] = Effect on cell cycle in human HCT116 cells assessed as upregulation of cyclin p21 expression after 24 hrs by Western blot method; type: functional, cell-based; conditions: HCT-116
How it was run: (§3)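 CRC cells treated at indicated doses for 24 h. Whole-cell lysates made in RIPA buffer with protease and phosphatase inhibitors and cleared at 15,000 rpm for 10 min. Resolved on 4-12% gels, transferred to PVDF, probed for cell-cycle proteins, detected by ECL. Membranes stripped for sequential probing.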

[10] = tested on: HCT-116; assay: Effect on cell cycle in human HCT116 cells assessed as inhibition of cyclin E1 expression at 1 to 10 uM after 24 hrs by Western blot method; type: functional, cell-based; how it was run: as §3
[11] = tested on: HCT-116; assay: Induction of apoptosis in human HCT116 cells assessed as dead cells at 2.5 uM after 24 hrs by annexin V/7-ADD staining-based flow cytometry (reference value: 3.10%); type: functional
[12] = tested on: HCT-116; assay: Induction of apoptosis in human HCT116 cells assessed as live cells at 2.5 uM after 24 hrs by annexin V/7-ADD staining-based flow cytometry (reference value: 90.05%); type: functional
[13] = tested on: HCT-116; assay: Induction of apoptosis in human HCT116 cells assessed as early apoptotic cells at 2.5 uM after 24 hrs by annexin V/7-ADD staining-based flow cytometry (reference value: 5.20%); type: functional
[14] = tested on: HCT-116; assay: Induction of apoptosis in human HCT116 cells assessed as late apoptotic cells at 10 uM after 24 hrs by annexin V/7-ADD staining-based flow cytometry (reference value: 1.65%); type: functional
[15] = tested on: HCT-116; assay: Induction of apoptosis in human HCT116 cells assessed as late apoptotic cells at 2.5 uM after 24 hrs by 7-ADD and caspase 3/7 activity-based flow cytometry (reference value: 1.70%); type: functional
[16] = tested on: HCT-116; assay: Induction of apoptosis in human HCT116 cells assessed as late apoptotic cells at 5 uM after 24 hrs by 7-ADD and caspase 3/7 activity-based flow cytometry (reference value: 1.70%); type: functional
[17] = tested on: HCT-116; assay: Induction of apoptosis in human HCT116 cells assessed as live cells at 5 uM after 24 hrs by 7-ADD and caspase 3/7 activity-based flow cytometry (reference value: 92.60%); type: functional
[18] = tested on: HCT-116; assay: Induction of apoptosis in human HCT116 cells assessed as early apoptotic cells at 5 uM after 24 hrs by 7-ADD and caspase 3/7 activity-based flow cytometry (reference value: 2.45%); type: functional
[19] = tested on: HCT-116; assay: Induction of apoptosis in human HCT116 cells assessed as dead cells at 10 uM after 24 hrs by 7-ADD and caspase 3/7 activity-based flow cytometry (reference value: 3.25%); type: functional
[20] = tested on: HCT-116; assay: Induction of apoptosis in human HCT116 cells assessed as live cells at 10 uM after 24 hrs by 7-ADD and caspase 3/7 activity-based flow cytometry (reference value: 92.60%); type: functional
[21] = tested on: HCT-116; assay: Induction of apoptosis in human HCT116 cells assessed as early apoptotic cells at 10 uM after 24 hrs by 7-ADD and caspase 3/7 activity-based flow cytometry (reference value: 2.45%); type: functional
[22] = tested on: HCT-116; assay: Induction of apoptosis in human HCT116 cells assessed as cleaved PARP level at 1 to 10 uM after 24 hrs by Western blot method; type: functional, cell-based
How it was run: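 HCT116 lysates after 24 h treatment made in RIPA buffer with protease and phosphatase inhibitors. Resolved by SDS-PAGE (4-12%), transferred to PVDF, probed for PARP with β-actin as loading control, detected by ECL.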

[23] = tested on: HCT-116; assay: Induction of ROS generation in human HCT116 cells at 5 uM after 6 hrs by flow cytometry (reference value: 6%); type: functional
[24] = tested on: HCT-116; assay: Induction of ROS generation in human HCT116 cells at 5 uM after 24 hrs by flow cytometry (reference value: 12.42%); type: functional
[25] = tested on: UACC-903; assay: Potency index, ratio IC50 of selecoxib-1-GSH to IC50 of compound for human UACC-903 cells after 48 and 72 hrs; type: functional
[26] = tested on: HT-29; assay: Antiproliferative activity against human HT-29 cells assessed as reduction in cell viability after 48 hrs by MTT assay; type: functional, cell-based; conditions: HT-29, 48 h; how it was run: as §1
[27] = tested on: MDA-MB-231; assay: Antiproliferative activity against human MDA-MB-231 cells assessed as reduction in cell viability after 48 hrs by MTT assay; type: functional, cell-based; conditions: MDA-MB-231, 48 h; how it was run: as §1
[28] = Antiproliferative activity against human PANC1 cells assessed as reduction in cell viability after 24 hrs by MTT assay; type: functional, cell-based; conditions: PANC-1, 24 h; how it was run: as §1
[29] = tested on: UACC-903; assay: Antiproliferative activity against human UACC-903 cells assessed as reduction in cell viability after 24 hrs by MTT assay; type: functional, cell-based; conditions: UACC-903, 24 h; how it was run: as §1
[30] = tested on: UACC-903; assay: Antiproliferative activity against human UACC-903 cells assessed as reduction in cell viability after 72 hrs by MTT assay; type: functional, cell-based; conditions: UACC-903, 72 h; how it was run: as §1
[31] = Antiproliferative activity against human HCT116 cells assessed as reduction in cell viability after 24 hrs by MTT assay; type: functional, cell-based; conditions: HCT-116, 24 h; how it was run: as §1
[32] = Antiproliferative activity against human DU145 cells assessed as reduction in cell viability after 48 hrs by MTT assay; type: functional, cell-based; conditions: DU-145, 48 h; how it was run: as §1

CC(=O)Oc1ccccc1C(=O)NCC[Se]C#N showed an IC50 [1] of over 50 µM, an IC50 [2] of 5 µM and an IC50 [3] of over 50 µM. For the same molecule, the Activity [4] was “Non-toxic”, the Activity [5] was “Active” and the Activity [6] was 62%. The Activity [7] was 19%, the Activity [8] was 68% and the Activity [9] was “Dose-dependent effect”. The inhibition [10] was “Active”, the Activity [11] was 1.25% and the Activity [12] was 76.8%. It also gave an Activity [13] of 13.65%, an Activity [14] of 51.55% and an Activity [15] of 9.05%. For the same molecule, the Activity [16] was 32.8%, the Activity [17] was 20.55% and the Activity [18] was 44%. It also gave an Activity [19] of 2.25%, an Activity [20] of 13.25% and an Activity [21] of 37.65%. The Activity [22] was “Active”, the Activity [23] was 13.12% and the Activity [24] was 66.42%. For the same molecule, the “Ratio IC50” value [25] was “>=5”, the IC50 [26] was 2.1 µM and the IC50 [27] was 5.5 µM. It also gave an IC50 [28] of 12.1 µM, an IC50 [29] of 24.3 µM and an IC50 [30] of 2.9 µM. It also gave an IC50 [31] of 16.2 µM and an IC50 [32] of 3.4 µM.
